Laboratory results: ChEMBL document CHEMBL4342500, “Modulating Heparanase Activity: Tuning Sulfation Pattern and Glycosidic Linkage of Oligosaccharides” (J Med Chem, 2020)
The source made the active and inactive calls. The rule behind the calls is not given here.

What was measured:
[1] = target: T1, Heparanase (Homo sapiens, UniProt Q9Y251); experiment: Inhibition of heparanase (unknown origin) using biotin-heparan sulfate-Eu cryptate as substrate preincubated for 10 mins followed by substrate addition and measured after 60 mins by TR-FRET assay
T1 sequence (Q9Y251 whole entry): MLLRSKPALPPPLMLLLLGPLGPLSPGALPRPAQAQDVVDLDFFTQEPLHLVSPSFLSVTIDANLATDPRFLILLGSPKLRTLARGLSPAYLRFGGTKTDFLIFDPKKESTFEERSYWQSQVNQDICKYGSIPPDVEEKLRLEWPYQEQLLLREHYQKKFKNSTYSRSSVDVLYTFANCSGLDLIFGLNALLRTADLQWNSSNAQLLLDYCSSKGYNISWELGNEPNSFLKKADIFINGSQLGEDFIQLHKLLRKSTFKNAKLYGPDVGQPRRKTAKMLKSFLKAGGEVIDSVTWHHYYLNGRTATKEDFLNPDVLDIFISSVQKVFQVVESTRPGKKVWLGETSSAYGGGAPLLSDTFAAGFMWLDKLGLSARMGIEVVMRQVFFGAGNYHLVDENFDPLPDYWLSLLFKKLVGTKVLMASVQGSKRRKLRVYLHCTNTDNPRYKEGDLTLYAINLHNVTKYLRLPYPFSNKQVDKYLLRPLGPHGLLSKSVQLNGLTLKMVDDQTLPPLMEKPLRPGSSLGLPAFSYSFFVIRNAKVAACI

[2] = target: Coagulation factor X (Homo sapiens, UniProt P00742); experiment: Inhibition of coagulation factor 10a (unknown origin) incubated for 2 mins in presence of AT3 by chromogenic substrate based […] assay
Coagulation factor X, sequence (P00742 41-179 limits assumed): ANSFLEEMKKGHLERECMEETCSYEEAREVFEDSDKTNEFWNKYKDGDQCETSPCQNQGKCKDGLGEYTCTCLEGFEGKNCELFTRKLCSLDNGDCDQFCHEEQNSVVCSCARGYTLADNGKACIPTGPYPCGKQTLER
Coagulation factor X, sequence (P00742 235-488 limits assumed): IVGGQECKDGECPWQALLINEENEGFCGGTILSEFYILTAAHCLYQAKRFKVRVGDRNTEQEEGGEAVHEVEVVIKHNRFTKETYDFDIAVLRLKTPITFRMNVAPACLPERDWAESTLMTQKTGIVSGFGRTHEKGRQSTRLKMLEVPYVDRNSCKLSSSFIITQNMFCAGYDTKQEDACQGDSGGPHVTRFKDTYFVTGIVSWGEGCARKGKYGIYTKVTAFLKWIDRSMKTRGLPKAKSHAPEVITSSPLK
Method in brief: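 Two-stage chromogenic anti-FXa: sample (heparin 0.002-500 nM or trisaccharide 3.9-4000 nM) with ATIII (0.04 IU), 2 min at 37 °C; FXa (0.32 μg) added, 2 min at 37 °C; chromogenic substrate added, stopped after 2 min with citric acid (20 g/L). Absorbance at 405 nm in triplicate, minus reverse-order sample blank.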

[3] = tested on: MIN6; experiment: Inhibition of ROS production in mouse MIN6 cells assessed as reduction in SOD1 mRNA level at 15 uM incubated for 24 hrs by qRT-PCR analysis; type: functional, cell-based
Method in brief: (§1)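 MIN6 cells grown in high-glucose DMEM/10% FBS/50 μM β-mercaptoethanol, cultured at ~50% confluency in conditioned medium from heparanase-producing or control CHO cells with PBS vehicle or inhibitor for 24 h. Total RNA extracted with Trizol; cDNA made from 500 ng RNA; transcripts measured by quantitative real-time PCR.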

[4] = target: T2, Heparanase (Homo sapiens) (UniProt Q9Y251); experiment: Inhibition of human recombinant heparanase assessed as reduction in [35S] labeled ECM degradation at 10 ug/ml incubated for 5 hrs relative to control
T2 sequence (whole entry): T1 sequence (Q9Y251 whole entry)
Method in brief: (§2)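 [35S]sulfate-labeled ECM on 35 mm dishes incubated 5 h at 37 °C with recombinant human heparanase (0.5 ng/ml), with or without inhibitor, in 1 ml containing 50 mM NaCl, 1 mM DTT, 1 mM CaCl2, 10 mM phosphate-citrate pH 6.0. Released material gel-filtered on Sepharose 6B, eluted with PBS; 0.2 ml fractions counted for radioactivity.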

[5] = target: T2, Heparanase (Homo sapiens); experiment: Inhibition of heparanase (unknown origin) assessed as reduction in ROS-mediated SOD1 mRNA level in mouse MIN6 cells co-incubated with heparanase-producing CHO cells at 15 uM incubated for 24 hrs by qRT-PCR analysis; type: cell-based; method in brief: as §1
[6] = target: Prothrombin (Homo sapiens, UniProt P00734); experiment: Inhibition of coagulation factor 2a (unknown origin) incubated for 2 mins in presence of AT3 by chromogenic substrate based […] assay
Method in brief: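 Two-stage chromogenic anti-FIIa: sample (heparin 0.002-500 nM or trisaccharide 3.9-4000 nM) with ATIII (0.01 IU), 2 min at 37 °C; FIIa (1.2 nkat) added, 2 min at 37 °C; chromogenic substrate added, stopped after 2 min with citric acid (20 g/L). A405 read in triplicate; reverse-order sample blank subtracted.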

[7] = tested on: MIN6; experiment: Inhibition of heparanase (unknown origin) assessed as reduction in ROS production in mouse MIN6 cells co-incubated with heparanase-producing CHO cells at 15 uM incubated for 24 hrs by mitochondrial ROS probe staining based fluorescence microscopic method; type: functional, cell-based
Method in brief: (§3)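 MIN6 mouse insulinoma cells in high-glucose DMEM, 10% FBS, 50 μM β-mercaptoethanol, seeded in 4-well slide chambers. At ~50% confluency, switched to conditioned medium from heparanase-producing or control CHO cells and given PBS vehicle or inhibitor for 24 h. Stained with mitochondrial ROS tracker (100 nM); fluorescence imaged by microscopy and extent/intensity quantified.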

[8] = target: T2, Heparanase (Homo sapiens); experiment: Inhibition of heparanase (unknown origin) assessed as reduction in ROS-mediated ERO1alpha mRNA level in mouse MIN6 cells co-incubated with heparanase-producing CHO cells at 15 uM incubated for 24 hrs by qRT-PCR analysis; type: cell-based; method in brief: as §1
[9] = tested on: MIN6; experiment: Inhibition of ROS production in mouse MIN6 cells at 15 uM incubated for 24 hrs by mitochondrial ROS probe staining based fluorescence microscopic method; type: functional, cell-based; method in brief: as §3
[10] = target: T3, Platelet factor 4 (Homo sapiens, UniProt P02776); experiment: Binding affinity to PF4 (unknown origin) by BLI assay
T3 sequence (P02776 whole entry): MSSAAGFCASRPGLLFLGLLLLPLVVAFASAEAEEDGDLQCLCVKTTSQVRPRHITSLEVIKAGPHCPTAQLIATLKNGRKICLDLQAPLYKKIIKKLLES
Method in brief: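 PF4 (100 nM) mixed with ligand (0.08-250 μM trisaccharide; heparin 0.4-400 nM); free PF4 probed against biotin-heparin (5 μg/mL, 18 kDa) loaded on streptavidin biosensors. Mass-transport conditions; response fitted to a solution-affinity equation.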

[11] = tested on: MIN6; experiment: Inhibition of ROS production in mouse MIN6 cells assessed as reduction in ERO1alpha mRNA level at 15 uM incubated for 24 hrs by qRT-PCR analysis; type: functional, cell-based; method in brief: as §1
[12] = target: T2, Heparanase (Homo sapiens); experiment: Inhibition of human recombinant heparanase assessed as reduction in [35S] labeled ECM degradation at 50 ug/ml incubated for 5 hrs relative to control; method in brief: as §2

IC50 [1] [nM] | IC50 [2] [nM] | inhibition [4] [%] | inhibition [5] | IC50 [6] [nM] | inhibition [8] | Kd [10] [nM] | inhibition [12] [%] | Structure (SMILES) | inhibition [3] | inhibition [7] | inhibition [9] | inhibition [11]
42100 |  |  |  |  |  |  |  | O=C(O)[C@H]1O[C@@H](O[C@H]2[C@H](O)[C@@H](NS(=O)(=O)O)[C@H](OCCNS(=O)(=O)O)O[C@@H]2COS(=O)(=O)O)[C@H](O)[C@@H](O)[C@@H]1O[C@H]1O[C@H](COS(=O)(=O)O)[C@@H](O)[C@H](O)[C@H]1NS(=O)(=O)O |  |  |  | 
 | 11 |  |  |  |  |  |  | CO[C@H]1O[C@H](COS(=O)(=O)O)[C@@H](O[C@@H]2O[C@@H](C(=O)O)[C@@H](O[C@H]3O[C@H](COS(=O)(=O)O)[C@@H](O[C@@H]4O[C@H](C(=O)O)[C@@H](O[C@H]5O[C@H](COS(=O)(=O)O)[C@@H](O)[C@H](O)[C@H]5NS(=O)(=O)O)[C@H](O)[C@H]4O)[C@H](OS(=O)(=O)O)[C@H]3NS(=O)(=O)O)[C@H](O)[C@H]2OS(=O)(=O)O)[C@H](O)[C@H]1NS(=O)(=O)O [FONDAPARINUX] |  |  |  | 
393 | > 2000 | 50 | Active | > 2000 | Active | 16000 | 100 | O=C(O)[C@H]1O[C@@H](O[C@H]2[C@H](O)[C@@H](NS(=O)(=O)O)[C@@H](OCCNS(=O)(=O)O)O[C@@H]2COS(=O)(=O)O)[C@H](O)[C@@H](O)[C@@H]1O[C@H]1O[C@H](COS(=O)(=O)O)[C@@H](O)[C@H](O)[C@H]1NS(=O)(=O)O | Active | Active | Active | Active
